According to ChEMBL document CHEMBL1155998, “Design and synthesis of piperazinylpyrimidinones as novel selective 5-HT(2C) agonists” (Bioorg Med Chem Lett, 2009):
pEC50, pKi: −log10 of the molar value.

Legend:
[1] = molecular target: T1, 5-hydroxytryptamine receptor 2C (Homo sapiens, UniProt P28335); assay: Agonist activity at human recombinant 5HT2C receptor expressed in CHO K1 cells assessed as calcium mobilisation by FLIPR assay; format: functional, cell-based
T1 sequence (P28335 whole entry): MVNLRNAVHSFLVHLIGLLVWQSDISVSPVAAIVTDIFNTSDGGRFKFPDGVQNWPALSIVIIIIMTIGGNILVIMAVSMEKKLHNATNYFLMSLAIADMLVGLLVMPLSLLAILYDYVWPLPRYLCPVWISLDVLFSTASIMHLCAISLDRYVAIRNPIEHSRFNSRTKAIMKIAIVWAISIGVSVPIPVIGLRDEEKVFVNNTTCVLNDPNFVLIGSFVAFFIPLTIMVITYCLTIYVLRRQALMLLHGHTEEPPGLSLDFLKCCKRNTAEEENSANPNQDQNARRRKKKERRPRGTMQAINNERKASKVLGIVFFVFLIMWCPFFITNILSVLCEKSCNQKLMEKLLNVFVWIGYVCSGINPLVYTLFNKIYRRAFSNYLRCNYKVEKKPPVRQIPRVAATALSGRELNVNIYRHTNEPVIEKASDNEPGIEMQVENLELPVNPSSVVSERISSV
Outline: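 Recombinant CHO K1 cells expressing the human 5-HT2C receptor. Agonism was read as a fluorescent calcium mobilisation signal in a FLIPR assay. Values were reported as EC50 and Emax (%).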

[2] = molecular target: T2, 5-hydroxytryptamine receptor 2C (Homo sapiens) (UniProt P28335); assay: Agonist activity at human recombinant 5HT2C receptor transfected in CHO K1 cells assessed as calcium mobilisation at 10 uM by FLIPR assay relative to serotonin; format: functional, cell-based
T2 sequence (whole entry): T1 sequence (P28335 whole entry)
Outline: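 Recombinant CHO K1 cells stably expressing the human 5-HT2C receptor; agonist-induced calcium mobilisation read as a fluorescence signal on FLIPR. Potency reported as EC50 and efficacy as Emax (%).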

[3] = Lipophilicity, log Dof the compound at pH 7.4; format: physicochemical; conditions: buffer
[4] = tested on: MDR1 (human); assay: Efflux ratio, permeability from basolateral to apical over apical to basolateral side in MDCK cells expressing human MDR1 gene; format: ADME, cell-based, Canis lupus familiaris; conditions: dog
[5] = Intrinsic clearance in human liver microsomes; format: ADME, Microsome
[6] = molecular target: T3, 5-hydroxytryptamine receptor 2A (Homo sapiens, UniProt P28223); assay: Agonist activity at human recombinant 5HT2A receptor transfected in CHO K1 cells assessed as calcium mobilisation at 10 uM by FLIPR assay; format: functional, cell-based
Outline: (§1)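 Recombinant cell-based systems expressing the human 5-HT2A or 5-HT2B receptor. Agonist response was read as calcium mobilisation by FLIPR, with test compound at 10 μM. Results were reported as % agonism.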

[7] = molecular target: T4, 5-hydroxytryptamine receptor 2B (Homo sapiens, UniProt P41595); assay: Agonist activity at human recombinant 5HT2B receptor transfected in CHO K1 cells assessed as calcium mobilisation at 10 uM by FLIPR assay; format: functional, cell-based; outline: as §1
[8] = molecular target: D(3) dopamine receptor (Homo sapiens) (UniProt P35462); assay: Binding affinity to dopamine D3 receptor
[9] = molecular target: 5-hydroxytryptamine receptor 4 (Homo sapiens) (UniProt Q13639); assay: Binding affinity to 5HT4E receptor
[10] = molecular target: Beta-2 adrenergic receptor (Homo sapiens) (UniProt P07550); assay: Binding affinity to beta2 receptor
[11] = molecular target: Muscarinic acetylcholine receptor M3 (Homo sapiens) (UniProt P20309); assay: Binding affinity to M3 receptor
[12] = Binding affinity to calcium ion channel at L-verapamil site
[13] = tested on: Canis familiaris; assay: Increase of urethral pressure in iv dosed dog; format: functional, Canis lupus familiaris, Urethra
Outline: (§2)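 Anaesthetised dogs, two animals, in a urethral function model. Compound was given by intravenous infusion. Peak urethral pressure was recorded as % increase, alongside measured free plasma concentrations.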

[14] = Ratio of drug level in CSF to free plasma in iv dosed dog; format: ADME, organism-based, Canis lupus familiaris; conditions: in vivo
[15] = tested on: Canis familiaris; assay: Free plasma concentration in iv dosed dog; format: ADME, organism-based, Canis lupus familiaris; conditions: in vivo; outline: as §2
[16] = molecular target: T3, 5-hydroxytryptamine receptor 2A; assay: Agonist activity at human recombinant 5HT2A receptor transfected in CHO K1 cells assessed as calcium mobilisation by FLIPR assay; format: functional, cell-based
[17] = molecular target: T4, 5-hydroxytryptamine receptor 2B; assay: Agonist activity at human recombinant 5HT2B receptor transfected in CHO K1 cells assessed as calcium mobilisation by FLIPR assay; format: functional, cell-based
[18] = molecular target: Voltage-gated inwardly rectifying potassium channel KCNH2 (Homo sapiens, UniProt Q12809); assay: Binding affinity to human ERG
[19] = molecular target: 5-hydroxytryptamine receptor 1B (Homo sapiens) (UniProt P28222); assay: Binding affinity to 5HT1B receptor
5-hydroxytryptamine receptor 1B (Homo sapiens), sequence (P28222 whole entry): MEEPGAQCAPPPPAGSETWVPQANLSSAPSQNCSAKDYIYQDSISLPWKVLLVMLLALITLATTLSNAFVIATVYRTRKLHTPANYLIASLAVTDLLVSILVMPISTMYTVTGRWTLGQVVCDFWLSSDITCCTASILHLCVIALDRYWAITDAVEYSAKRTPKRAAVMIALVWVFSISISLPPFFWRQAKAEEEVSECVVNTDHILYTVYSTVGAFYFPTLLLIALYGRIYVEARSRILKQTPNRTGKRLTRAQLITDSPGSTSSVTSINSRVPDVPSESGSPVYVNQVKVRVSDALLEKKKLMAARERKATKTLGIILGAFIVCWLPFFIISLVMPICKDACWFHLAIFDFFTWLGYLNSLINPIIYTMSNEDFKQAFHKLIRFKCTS

T3 sequence (P28223 whole entry): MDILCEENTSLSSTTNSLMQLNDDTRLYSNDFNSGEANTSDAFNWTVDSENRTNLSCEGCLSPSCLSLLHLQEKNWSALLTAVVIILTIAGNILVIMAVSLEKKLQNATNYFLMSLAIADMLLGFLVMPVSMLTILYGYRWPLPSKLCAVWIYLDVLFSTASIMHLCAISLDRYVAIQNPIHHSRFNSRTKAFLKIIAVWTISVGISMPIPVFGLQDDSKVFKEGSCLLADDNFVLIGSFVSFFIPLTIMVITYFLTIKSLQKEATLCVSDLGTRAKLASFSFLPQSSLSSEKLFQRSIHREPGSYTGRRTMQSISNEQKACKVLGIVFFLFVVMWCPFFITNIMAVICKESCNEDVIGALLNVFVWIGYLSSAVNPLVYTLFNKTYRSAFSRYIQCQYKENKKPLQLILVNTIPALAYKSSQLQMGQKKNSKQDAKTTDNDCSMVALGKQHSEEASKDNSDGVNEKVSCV
T4 sequence (P41595 whole entry): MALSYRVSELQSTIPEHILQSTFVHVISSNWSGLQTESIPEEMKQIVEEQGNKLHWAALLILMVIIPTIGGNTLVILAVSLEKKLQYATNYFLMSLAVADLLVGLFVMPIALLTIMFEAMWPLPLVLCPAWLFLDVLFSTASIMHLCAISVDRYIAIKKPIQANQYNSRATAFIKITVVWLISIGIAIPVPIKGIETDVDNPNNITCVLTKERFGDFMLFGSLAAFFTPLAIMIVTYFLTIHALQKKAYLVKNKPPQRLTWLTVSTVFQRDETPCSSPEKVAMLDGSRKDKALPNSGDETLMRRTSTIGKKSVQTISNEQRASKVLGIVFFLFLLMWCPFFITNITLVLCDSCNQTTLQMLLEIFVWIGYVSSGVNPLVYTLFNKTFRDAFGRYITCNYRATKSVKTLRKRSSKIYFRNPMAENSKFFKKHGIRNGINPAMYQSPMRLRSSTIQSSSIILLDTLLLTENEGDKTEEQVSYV
Voltage-gated inwardly rectifying potassium channel KCNH2, sequence (Q12809 whole entry): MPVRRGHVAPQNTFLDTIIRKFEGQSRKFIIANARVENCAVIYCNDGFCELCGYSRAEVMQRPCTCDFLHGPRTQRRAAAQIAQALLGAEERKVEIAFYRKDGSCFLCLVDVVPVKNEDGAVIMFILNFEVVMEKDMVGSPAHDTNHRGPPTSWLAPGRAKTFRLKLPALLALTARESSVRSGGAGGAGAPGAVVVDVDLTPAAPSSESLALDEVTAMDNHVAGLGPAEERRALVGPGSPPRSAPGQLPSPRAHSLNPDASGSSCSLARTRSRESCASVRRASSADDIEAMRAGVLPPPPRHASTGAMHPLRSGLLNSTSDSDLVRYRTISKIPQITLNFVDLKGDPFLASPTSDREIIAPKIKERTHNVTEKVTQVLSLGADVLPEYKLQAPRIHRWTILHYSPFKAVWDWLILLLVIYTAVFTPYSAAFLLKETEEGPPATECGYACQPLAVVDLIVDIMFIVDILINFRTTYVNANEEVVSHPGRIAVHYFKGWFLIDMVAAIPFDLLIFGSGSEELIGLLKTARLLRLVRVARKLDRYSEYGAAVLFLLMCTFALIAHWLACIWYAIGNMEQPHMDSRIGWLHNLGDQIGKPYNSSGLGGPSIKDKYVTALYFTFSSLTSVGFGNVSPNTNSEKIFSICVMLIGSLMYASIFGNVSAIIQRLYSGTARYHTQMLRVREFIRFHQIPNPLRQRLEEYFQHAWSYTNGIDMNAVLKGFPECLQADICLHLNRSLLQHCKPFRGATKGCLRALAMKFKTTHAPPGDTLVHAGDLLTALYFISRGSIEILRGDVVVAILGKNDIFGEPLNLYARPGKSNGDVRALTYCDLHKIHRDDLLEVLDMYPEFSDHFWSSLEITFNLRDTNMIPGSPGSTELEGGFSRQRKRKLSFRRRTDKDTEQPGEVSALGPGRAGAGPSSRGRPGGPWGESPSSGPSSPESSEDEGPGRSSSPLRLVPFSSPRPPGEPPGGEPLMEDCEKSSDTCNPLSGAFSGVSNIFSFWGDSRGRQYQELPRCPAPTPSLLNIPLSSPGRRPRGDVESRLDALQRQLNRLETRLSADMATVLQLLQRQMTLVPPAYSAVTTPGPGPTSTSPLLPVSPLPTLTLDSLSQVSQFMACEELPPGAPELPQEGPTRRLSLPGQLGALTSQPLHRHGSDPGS
5-hydroxytryptamine receptor 4 (Homo sapiens), sequence (Q13639 whole entry): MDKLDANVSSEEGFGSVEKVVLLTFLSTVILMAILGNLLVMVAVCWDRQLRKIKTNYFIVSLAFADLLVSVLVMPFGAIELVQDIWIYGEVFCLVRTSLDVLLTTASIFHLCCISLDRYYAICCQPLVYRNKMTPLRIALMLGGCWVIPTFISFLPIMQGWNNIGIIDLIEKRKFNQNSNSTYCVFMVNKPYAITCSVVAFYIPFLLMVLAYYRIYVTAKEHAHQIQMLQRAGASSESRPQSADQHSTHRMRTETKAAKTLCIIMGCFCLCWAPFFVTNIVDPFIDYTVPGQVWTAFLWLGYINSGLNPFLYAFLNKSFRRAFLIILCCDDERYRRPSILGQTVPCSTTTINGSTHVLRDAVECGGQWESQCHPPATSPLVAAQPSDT
Beta-2 adrenergic receptor (Homo sapiens), sequence (P07550 whole entry, looked up): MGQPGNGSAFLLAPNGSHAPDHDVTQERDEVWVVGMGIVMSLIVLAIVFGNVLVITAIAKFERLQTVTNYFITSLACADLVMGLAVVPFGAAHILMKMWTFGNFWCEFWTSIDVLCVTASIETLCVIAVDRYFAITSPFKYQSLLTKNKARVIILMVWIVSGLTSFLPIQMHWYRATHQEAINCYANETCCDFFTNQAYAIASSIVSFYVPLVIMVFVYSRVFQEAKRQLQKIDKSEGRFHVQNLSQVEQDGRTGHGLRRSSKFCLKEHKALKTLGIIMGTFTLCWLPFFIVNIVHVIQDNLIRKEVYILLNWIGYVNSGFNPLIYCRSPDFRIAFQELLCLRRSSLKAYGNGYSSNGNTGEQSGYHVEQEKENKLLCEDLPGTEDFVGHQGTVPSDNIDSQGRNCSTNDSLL
D(3) dopamine receptor (Homo sapiens), sequence (P35462 whole entry): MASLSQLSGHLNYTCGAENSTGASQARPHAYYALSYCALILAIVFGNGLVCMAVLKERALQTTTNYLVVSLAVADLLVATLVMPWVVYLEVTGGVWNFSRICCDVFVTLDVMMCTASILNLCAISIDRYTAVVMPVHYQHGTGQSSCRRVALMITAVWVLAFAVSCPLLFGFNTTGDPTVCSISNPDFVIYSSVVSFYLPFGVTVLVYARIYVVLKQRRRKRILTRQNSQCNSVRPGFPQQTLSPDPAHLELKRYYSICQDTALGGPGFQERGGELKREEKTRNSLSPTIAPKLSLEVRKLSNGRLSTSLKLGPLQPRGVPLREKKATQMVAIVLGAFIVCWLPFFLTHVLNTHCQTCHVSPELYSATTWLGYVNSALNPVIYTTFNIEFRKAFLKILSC
Muscarinic acetylcholine receptor M3 (Homo sapiens), sequence (P20309 whole entry, looked up): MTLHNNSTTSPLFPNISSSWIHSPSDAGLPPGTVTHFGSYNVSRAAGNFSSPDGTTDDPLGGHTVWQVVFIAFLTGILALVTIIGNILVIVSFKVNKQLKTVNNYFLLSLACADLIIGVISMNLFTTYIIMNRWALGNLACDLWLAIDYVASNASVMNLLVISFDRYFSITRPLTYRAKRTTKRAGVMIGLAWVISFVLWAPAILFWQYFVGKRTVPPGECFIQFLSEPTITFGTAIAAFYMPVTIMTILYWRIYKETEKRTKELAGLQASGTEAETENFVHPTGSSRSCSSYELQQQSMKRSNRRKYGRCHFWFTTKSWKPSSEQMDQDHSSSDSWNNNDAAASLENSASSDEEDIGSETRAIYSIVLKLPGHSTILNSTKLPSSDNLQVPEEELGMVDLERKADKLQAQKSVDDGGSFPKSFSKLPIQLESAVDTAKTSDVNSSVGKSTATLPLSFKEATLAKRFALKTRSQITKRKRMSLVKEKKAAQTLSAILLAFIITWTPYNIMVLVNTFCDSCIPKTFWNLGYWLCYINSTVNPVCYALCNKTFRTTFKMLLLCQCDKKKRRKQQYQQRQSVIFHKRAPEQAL

SMILES	pEC50 [1]	Emax [2]	logD [3]	microsomal CLint [5]	Activity [6]	Activity [7]	also measured
CCn1c(CCc2ccccc2Cl)nc(N2CCNCC2)cc1=O	7.68	50%	1.9	30 µL/min/mg	16%	< 5%	efflux ratio [4]: 4.3
C[C@@H]1CNCCN1c1cc(=O)n(C)c(CCc2ccccc2)n1	6.58	50%	1	< 7 µL/min/mg	58%	< 5%	
Cn1c(COc2ccccc2Cl)nc(N2CCNCC2)cc1=O	7.14	61%	0.8	11 µL/min/mg			
C[C@@H]1CNCCN1c1cc(=O)n(C)c(COc2ccccc2C(F)(F)F)n1							Activity [8]: 480 nM; Activity [9]: > 1 µM; Activity [10]: > 1 µM; Activity [11]: > 1 µM; Activity [12]: > 1 µM; Activity [13]: 20%; Ratio [14]: 0.34; Cp [15]: 19 nM; pEC50 [16]: < 5.82; pEC50 [17]: < 5.00; pKi [18]: < 4.89; Activity [19]: 210 nM
Cn1c(CCc2ccccc2)nc(N2CCNCC2)cc1=O	6.56	43%	0.6	< 7 µL/min/mg	13%	< 5%	efflux ratio [4]: 3.4
Cc1cc(=O)n(CCCOc2ccc(F)cc2)c(N2CCNCC2)n1	< 5.00		0.7				
Cc1cc(=O)n(CCCOc2ccccc2)c(N2CCNC[C@H]2C)n1	6.79	84%	0.9	16 µL/min/mg			
Cc1cc(=O)n(CCCOc2ccccc2F)c(N2CCNCC2)n1	7.11	92%	0.45		39%	35%	
C[C@@H]1CNCCN1c1cc(=O)n(C)c(CCc2cccc(Cl)c2)n1	7.59	59%	1.6	< 10 µL/min/mg	76%	13%	efflux ratio [4]: 3.7
Cc1cc(=O)n(CCCOc2cccc(Cl)c2)c(N2CCNCC2)n1	6.58	86%	1.2				
Cc1cc(=O)n(CCCc2ccccc2)c(N2CCNCC2)n1	< 5.00						
Cn1c(COc2ccccc2C(F)(F)F)nc(N2CCNCC2)cc1=O	7.52	72%	1.4	14 µL/min/mg			
Cc1cc(=O)n(CCCOc2ccc(Cl)cc2)c(N2CCNCC2)n1	6.05	91%					
Cn1c(COc2cccc(Cl)c2)nc(N2CCNCC2)cc1=O	6.31	66%	1	< 7 µL/min/mg			
C[C@@H]1CNCCN1c1cc(=O)n(C)c(CCc2ccccc2Cl)n1	7.68	46%	1.6	24 µL/min/mg	27%	< 5%	efflux ratio [4]: 3.1
Cc1ccccc1OCc1nc(N2CCNCC2)cc(=O)n1C	6.64	60%	0.8	< 7 µL/min/mg			
C[C@@H]1CNCCN1c1ccc(=O)n(CCOc2ccccc2C(F)(F)F)n1	7.33	45%	1.4	15 µL/min/mg	50%	< 10%	efflux ratio [4]: 3.4

SMILES	pEC50 [1]	Emax [2]	logD [3]	microsomal CLint [5]	Activity [6]	Activity [7]	also measured
Cn1c(N2CCNCC2)nc(CCc2cccc(Cl)c2)cc1=O	< 5.00		1.3	< 7 µL/min/mg			
Cc1cc(=O)n(CCCOc2ccccc2Cl)c(N2CCNCC2)n1	7.25	83%	1	27 µL/min/mg	58%	46%	
C[C@@H]1CNCCN1c1cc(=O)n(C)c(CCc2ccccc2C(F)(F)F)n1	7.19	59%	1.8	29 µL/min/mg	45%	6%	
Cc1ccc(F)cc1OCc1nc(N2CCNCC2)cc(=O)n1C	7.34	84%	1	< 7 µL/min/mg			
CCn1c(COc2cc(F)ccc2Cl)nc(N2CCNCC2)cc1=O	6.99	46%	1.4	< 7 µL/min/mg			
Cn1c(COc2ccc(C(F)(F)F)cc2)nc(N2CCNCC2)cc1=O	< 5.00		1.1	8 µL/min/mg			
Cn1c(COc2cccc(C(F)(F)F)c2)nc(N2CCNCC2)cc1=O	6.31	49%	1.3				
Cn1c(COc2ccc(Cl)cc2)nc(N2CCNCC2)cc1=O	< 5.00		0.8	< 7 µL/min/mg			
Cc1cc(=O)n(CCCOc2ccccc2)c(N2CCNCC2)n1	5.99	77%	0.7	26 µL/min/mg	44%	57%	efflux ratio [4]: 1.6
Cc1ccc(Cl)cc1OCc1nc(N2CCNCC2)cc(=O)n1C	6.80	84%	1.5	< 7 µL/min/mg			
CCn1c(COc2cccc(C#N)c2)nc(N2CCNCC2)cc1=O	6.95	77%	0.4	< 7 µL/min/mg			
Cc1ccccc1CCc1nc(N2CCNC[C@H]2C)cc(=O)n1C	7.59	59%	1.4	18 µL/min/mg	50%	< 5%	efflux ratio [4]: 3.5
Cc1cc(=O)n(CCCOCc2ccccc2)c(N2CCNCC2)n1	< 5.00						
Cn1c(COc2cccc(C#N)c2)nc(N2CCNCC2)cc1=O	6.50	63%	0.3	< 7 µL/min/mg			
Cn1c(COc2cc(F)ccc2Cl)nc(N2CCNCC2)cc1=O	6.44	48%	1	< 7 µL/min/mg			
Cn1c(CCc2cccc(Cl)c2)nc(N2CCNCC2)cc1=O	7.02	59%	1.2	< 7 µL/min/mg	57%	< 5%	efflux ratio [4]: 4
Cc1cc(=O)n(CCCOc2cccc(F)c2)c(N2CCNCC2)n1	< 5.00		0.8				
